Calls of active or inactive are those of the source.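 The calls were made as follows: active = inhibition of 50% or more; inactive = inhibition below 50%.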

Sequence of Diacylglycerol lipase-beta (Mus musculus) (Q91WC9 whole entry, looked up): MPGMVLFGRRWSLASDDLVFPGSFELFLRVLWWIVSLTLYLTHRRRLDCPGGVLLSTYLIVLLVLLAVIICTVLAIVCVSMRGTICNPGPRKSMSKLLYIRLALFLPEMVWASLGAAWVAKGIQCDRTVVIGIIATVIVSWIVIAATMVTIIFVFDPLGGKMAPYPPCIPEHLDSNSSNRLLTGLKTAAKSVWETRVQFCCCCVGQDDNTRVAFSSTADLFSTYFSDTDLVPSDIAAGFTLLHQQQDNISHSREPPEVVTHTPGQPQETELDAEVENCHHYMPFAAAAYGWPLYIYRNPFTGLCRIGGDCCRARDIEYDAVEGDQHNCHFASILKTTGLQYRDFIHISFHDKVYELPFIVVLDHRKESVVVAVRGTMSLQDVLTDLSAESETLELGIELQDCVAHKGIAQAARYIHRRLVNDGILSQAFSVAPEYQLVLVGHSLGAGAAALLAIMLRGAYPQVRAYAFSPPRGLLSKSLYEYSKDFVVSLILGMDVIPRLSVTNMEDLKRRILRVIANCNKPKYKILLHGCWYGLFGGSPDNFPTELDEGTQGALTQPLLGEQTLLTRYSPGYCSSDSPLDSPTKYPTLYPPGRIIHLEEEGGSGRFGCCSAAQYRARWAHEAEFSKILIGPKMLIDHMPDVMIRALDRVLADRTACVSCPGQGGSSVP

The target of the experiment is Diacylglycerol lipase-beta (Mus musculus) (UniProt Q91WC9). Description: mouse DAGLb inhibition, FP-Rh labelling competition – biochemical, in-gel fluorescence, overexpressed mouse DAGLb, triazole urea library, late-stage follow-up (AID 602303). The settings on record: HEK293T membrane overexpressing mouse DAGLb, gel ABPP FP-Rh; at 0.5 µM; active compounds read high. The gist of the method:
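Test system: HEK293T membranes overexpressing mouse DAGLb / Medium: DPBS / Reagent: FP-Rh probe at 5 µM / Dosing: one concentration, 0.5 µM / Times: 30 min compound plus 30 min probe, 37 °C / Measured by: in-gel fluorescence after SDS-PAGE / Read-out basis: percent inhibition from band integrated optical density, normalized to DMSO and background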
For `C=CCN(CC=C)C(=O)n1ccnn1`, the inhibition is 25% (inactive). For the molecule `O=C(N1CCCC1)n1ncc(-c2ccc(-c3ccccc3)cc2)n1`, the inhibition is 25% (inactive). In the case of `CC(C)(O)c1cnn(C(=O)N2CCCC2)n1`, the inhibition is 25% (inactive).

Take `CC(C)(C)C1CCN(C(=O)n2nccn2)CC1`: the inhibition is 35% (inactive). Consider `CCN(CC)C(=O)n1ccnn1`, for which the inhibition is 0% (inactive). Take `CN(C(=O)n1ccnn1)c1ccccc1`: the inhibition was 25% (inactive). For `COCCCC1CCCCN1C(=O)n1ncc(C(O)(c2ccccc2)c2ccccc2)n1` (configuration not stated), the inhibition was 5% (inactive). Take `COCC1CCCCN1C(=O)n1ncc(C(O)(c2ccccc2)c2ccccc2)n1` (configuration not stated): the inhibition is 15% (inactive). To `O=C(N(c1ccccc1)c1ccccc1)n1ncc(C(O)(c2ccccc2)c2ccccc2)n1` belongs 65%. Take `CCC1CCCCN1C(=O)n1ncc(C(O)(c2ccccc2)c2ccccc2)n1` (configuration not stated): the inhibition is 10% (inactive). In the case of `C=CCN(CC=C)C(=O)n1ncc(-c2ccccc2)n1`, the inhibition was 5% (inactive).

As to `CC1CCN(C(=O)n2ncc(C(O)(c3ccccc3)c3ccccc3)n2)CC1`, the inhibition is 10% (inactive).

For `CC(C)(C)C1CCN(C(=O)n2ncc(C3(O)CCCCC3)n2)CC1`, the inhibition is 20% (inactive). On to `O=C(N1CCOCC1)n1ccnn1`, for which the inhibition was 40% (inactive). `O=C(N1CCCC1)n1ncc(-c2cc(F)cc(F)c2)n1`: the inhibition was 10% (inactive). For the molecule `O=C(N1CCOCC1)n1ncc(-c2ccccc2)n1`, the inhibition is 0% (inactive). `O=C(N1CCCC1)n1ncc(-c2ccc(Cl)c(Cl)c2)n1`: the inhibition was 30% (inactive).

For `C=CCN(CC=C)C(=O)n1ncc(C(O)(c2ccccc2)c2ccccc2)n1`, the inhibition is 60%.

For `O=C(N1CCCC1)n1ncc(C2(O)CCCCC2)n1`, the inhibition was 25% (inactive). On to `O=C(OC(c1ccccc1)c1cnn(C(=O)N2CCCCC2)n1)N1CCCCC1` (configuration not stated), for which the inhibition is 15% (inactive).

For the molecule `CC1CCN(C(=O)n2ncc(C(C)(C)O)n2)CC1`, the inhibition was 35% (inactive). `O=C(N(c1ccccc1)c1ccccc1)n1ccnn1`: the inhibition is 5% (inactive). Take `CN1CCN(C(=O)n2ccnn2)CC1`: the inhibition is 35% (inactive). For `C=CCN(CC=C)C(=O)n1ncc(-c2cc(F)cc(F)c2)n1`, the inhibition was 25% (inactive). To `O=C(N1CCC(Cc2ccccc2)CC1)n1ncc(C(O)(c2ccccc2)c2ccccc2)n1` belongs 30% (inactive); to `O=C(N1CCCC1)n1ncc(-c2ccc(Oc3ccccc3)cc2)n1`, 45% (inactive); to `O=C(N1CCC(C(O)(c2ccccc2)c2ccccc2)CC1)n1nccn1`, 15% (inactive). Turning to `O=C(N1CCOCC1)n1ncc(-c2cc(F)cc(F)c2)n1`, the inhibition is 20% (inactive).

Regarding `O=C(N1CCC(C(O)(c2ccccc2)c2ccccc2)CC1)n1ncc(C(O)(c2ccccc2)c2ccccc2)n1`, the inhibition was 30% (inactive). As to `O=C(N1CCCC1)n1ncc(-c2ccccc2)n1`, the inhibition is 35% (inactive). Next, `O=C(N1CCOCC1)n1ncc(C(O)(c2ccccc2)c2ccccc2)n1`: 15% (inactive); `O=C(n1ccnn1)n1c2ccccc2c2ccccc21`: 25% (inactive); `O=C(N1CCCCC1)n1ncc(C(O)c2ccccc2)n1` (configuration not stated): 5% (inactive). On to `O=C(N1CCc2ccccc2C1)n1ncc(C(O)(c2ccccc2)c2ccccc2)n1`, for which the inhibition is 35% (inactive).

For the molecule `COC1CCN(C(=O)n2ncc(C(O)(c3ccccc3)c3ccccc3)n2)CC1`, the inhibition was 0% (inactive). As to `O=C(N1CCCCC1Cc1ccccc1)n1ncc(C(O)(c2ccccc2)c2ccccc2)n1` (configuration not stated), the inhibition was 95%. Consider `C=CCN(CC=C)C(=O)n1ncc(-c2ccc(OC(F)(F)F)cc2)n1`, for which the inhibition is 50%. To `O=C(N1CCCC1)n1ncc(C(O)(c2ccccc2)c2ccccc2)n1` belongs 0% (inactive); to `O=C(N1CCCCC1)n1ccnn1`, 20% (inactive); to `COc1ccc2cc(-c3cnn(C(=O)N4CCCC4)n3)ccc2c1`, 20% (inactive). Next, `O=C(N1CCCCC1)n1ncc(-c2ccc(Oc3ccccc3)cc2)n1`: 40% (inactive); `COc1ccc2cc(-c3cnn(C(=O)N4CCCCC4)n3)ccc2c1`: 20% (inactive); `O=C(N1CCCC1)n1ncc(-c2ccc(OC(F)(F)F)cc2)n1`: 15% (inactive). Next, `CC(C)(C)C1CCN(C(=O)n2ncc(C(O)(c3ccccc3)c3ccccc3)n2)CC1`: 45% (inactive); `O=C(N1CCCC1)n1ncc(-c2ccc([N+](=O)[O-])cc2)n1`: 35% (inactive); `CC(C)(O)c1cnn(C(=O)N2CCC(C(C)(C)C)CC2)n1`: 45% (inactive).

Regarding `O=C(N1CCCC1)n1ccnn1`, the inhibition is 30% (inactive). With `CN(C)C(=O)n1ccnn1`, the inhibition is 0% (inactive).

`O=C(N1CCOCC1)n1ncc(-c2ccc(OC(F)(F)F)cc2)n1`: the inhibition is 40% (inactive). As for `CCN(CC)C(=O)n1ncc(C(O)(c2ccccc2)c2ccccc2)n1`, the inhibition was 5% (inactive).

Regarding `O=C(N1CCCCC1)n1ncc(C(O)(c2ccccc2)c2ccccc2)n1`, the inhibition was 10% (inactive). To `CC(C)(O)c1cnn(C(=O)N2CCCCC2)n1` belongs 25% (inactive).

For the origin of these results see PubChem BioAssay AID602303 (The Scripps Research Institute Molecular Screening Center, 2012).
